Assay results from ChEMBL document CHEMBL1806473, “Structure-based optimization of click-based histone deacetylase inhibitors” (Eur J Med Chem, 2011).

How the values were obtained:
M14 [1] = experiment: Cytotoxicity against human M14 cells; type: cell-based
Malme-3M [2] = experiment: Cytotoxicity against human MALME-3M cells; type: cell-based
Procedure, shortened: (§1)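 Tested in the NCI in vitro disease-oriented human tumour cell line screen, with screening performed by NCI. Growth was read by SRB signal over the drug incubation period at five concentrations: 100, 10, 1.0, 0.1 and 0.01 μM. GI50 is the concentration that reduces growth of treated cells to half that of control cells.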

HOP-92 = experiment: Cytotoxicity against human HOP92 cells; type: cell-based
SR [3] = experiment: Antiproliferative activity against human SR cells by SRB assay; type: functional
Procedure, shortened: (§2)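 Cell growth was tested in the NIH in vitro disease-oriented human tumor cell line screen, which NCI ran for these compounds. Compounds were tested at five concentrations (100, 10, 1.0, 0.1 and 0.01 μM), and growth was read by SRB signal. GI50 is the drug concentration that reduces growth of treated cells to half that of control cells during drug incubation.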

UO-31 = experiment: Antiproliferative activity against human UO31 cells by SRB assay; type: functional; procedure, shortened: as §2
SF-268 [4] = experiment: Antiproliferative activity against human SF268 cells by SRB assay; type: functional
Procedure, shortened: (§3)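 Tested in the NCI in vitro human tumor cell line screen, run by the National Cancer Institute. Each compound was given at five concentrations (100, 10, 1.0, 0.1 and 0.01 μM). GI50 is the drug concentration that reduces growth of treated cells to half that of control cells during drug incubation, judged from the SRB signal.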

RXF 393 = experiment: Antiproliferative activity against human RXF393 cells by SRB assay; type: functional; procedure, shortened: as §3
TK-10 = experiment: Antiproliferative activity against human TK10 cells by SRB assay; type: functional; procedure, shortened: as §2
Malme-3M [5] = experiment: Antiproliferative activity against human MALME-3M cells by SRB assay; type: functional; procedure, shortened: as §3
A549 = experiment: Cytotoxicity against human A549 cells; type: cell-based; procedure, shortened: as §1
BT-549 [6] = experiment: Antiproliferative activity against human BT549 cells by SRB assay; type: functional; procedure, shortened: as §3
OVCAR-3 = experiment: Antiproliferative activity against human OVCAR3 cells by SRB assay; type: functional; procedure, shortened: as §3
U-251 = experiment: Antiproliferative activity against human U251 cells by SRB assay; type: functional; procedure, shortened: as §2
COLO 205 = experiment: Cytotoxicity against human COLO205 cells; type: cell-based; procedure, shortened: as §1
NCI-H23 [7] = experiment: Antiproliferative activity against human NCI-H23 cells by SRB assay; type: functional; procedure, shortened: as §3
SW-620 [8] = experiment: Cytotoxicity against human SW620 cells; type: cell-based
Procedure, shortened: (§4)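 Screened by NCI in its in vitro disease-oriented human tumour cell line panel. Compounds tested at five concentrations (100, 10, 1.0, 0.1 and 0.01 μM). Growth read by sulforhodamine B (SRB) signal. GI50 is the concentration reducing growth of treated cells to half that of control cells during the drug incubation.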

SW-620 [9] = experiment: Antiproliferative activity against human SW620 cells by SRB assay; type: functional; procedure, shortened: as §2
NCI-H23 [10] = experiment: Cytotoxicity against human NCI-H23 cells; type: cell-based
SR [11] = experiment: Cytotoxicity against human SR cells; type: cell-based; procedure, shortened: as §4
SF-539 [12] = experiment: Cytotoxicity against human SF539 cells; type: cell-based; procedure, shortened: as §1
CAKI-1 = experiment: Cytotoxicity against human Caki1 cells; type: cell-based
A498 [13] = experiment: Cytotoxicity against human A498 cells; type: cell-based
OVCAR-4 = experiment: Cytotoxicity against human OVCAR4 cells; type: cell-based
OVCAR-5 [14] = experiment: Antiproliferative activity against human OVCAR5 cells by SRB assay; type: functional; procedure, shortened: as §3
M14 [15] = experiment: Antiproliferative activity against human M14 cells by SRB assay; type: functional; procedure, shortened: as §3
OVCAR-5 [16] = experiment: Cytotoxicity against human OVCAR5 cells; type: cell-based; procedure, shortened: as §1
T47D = experiment: Antiproliferative activity against human T47D cells by SRB assay; type: functional; procedure, shortened: as §2
HCT-116 = experiment: Antiproliferative activity against human HCT116 cells by SRB assay; type: functional; procedure, shortened: as §3
DU-145 [17] = experiment: Antiproliferative activity against human DU145 cells by SRB assay; type: functional; procedure, shortened: as §3
NCI-H460 [18] = experiment: Antiproliferative activity against human NCI-H460 cells by SRB assay; type: functional; procedure, shortened: as §3
CCRF-CEM = experiment: Cytotoxicity against human CCRF-CEM cells; type: cell-based
MDA-MB-231 = experiment: Antiproliferative activity against human MDA-MB-231 cells by SRB assay; type: functional; procedure, shortened: as §3
SK-OV-3 [19] = experiment: Cytotoxicity against human SKOV3 cells; type: cell-based
MDA-MB-435 [20] = experiment: Cytotoxicity against human MDA-MB-435 cells; type: cell-based
SF-268 [21] = experiment: Cytotoxicity against human SF268 cells; type: cell-based; procedure, shortened: as §1
MDA-MB-435 [22] = experiment: Antiproliferative activity against human MDA-MB-435 cells by SRB assay; type: functional; procedure, shortened: as §3
BT-549 [23] = experiment: Cytotoxicity against human BT549 cells; type: cell-based
SK-OV-3 [24] = experiment: Antiproliferative activity against human SKOV3 cells by SRB assay; type: functional; procedure, shortened: as §3
NCI-H226 = experiment: Cytotoxicity against human NCI-H226 cells; type: cell-based
ACHN = experiment: Antiproliferative activity against human ACHN cells by SRB assay; type: functional; procedure, shortened: as §3
HOP-62 = experiment: Cytotoxicity against human HOP62 cells; type: cell-based; procedure, shortened: as §1
SF-539 [25] = experiment: Antiproliferative activity against human SF539 cells by SRB assay; type: functional; procedure, shortened: as §3
EKVX [26] = experiment: Antiproliferative activity against human EKVX cells by SRB assay; type: functional; procedure, shortened: as §3
NCI-H460 [27] = experiment: Cytotoxicity against human NCI-H460 cells; type: cell-based
PC-3 = experiment: Cytotoxicity against human PC3 cells; type: cell-based
UACC-62 = experiment: Antiproliferative activity against human UACC62 cells by SRB assay; type: functional; procedure, shortened: as §2
LOX IMVI [28] = experiment: Antiproliferative activity against human LOXIMVI cells by SRB assay; type: functional; procedure, shortened: as §3
MCF7 = experiment: Antiproliferative activity against human MCF7 cells by SRB assay; type: functional; procedure, shortened: as §3
786-0 [29] = experiment: Cytotoxicity against human 786-0 cells; type: cell-based
MDA-MB-468 = experiment: Antiproliferative activity against human MDA-MB-468 cells by SRB assay; type: functional; procedure, shortened: as §3
786-0 [30] = experiment: Antiproliferative activity against human 786-0 cells by SRB assay; type: functional; procedure, shortened: as §3
DU-145 [31] = experiment: Cytotoxicity against human DU145 cells; type: cell-based; procedure, shortened: as §1
HCT-15 = experiment: Antiproliferative activity against human HCT15 cells by SRB assay; type: functional; procedure, shortened: as §3
EKVX [32] = experiment: Cytotoxicity against human EKVX cells; type: cell-based; procedure, shortened: as §1
SK-MEL-28 = experiment: Antiproliferative activity against human SK-MEL-28 cells by SRB assay; type: functional; procedure, shortened: as §3
SN12C = experiment: Antiproliferative activity against human SN12C cells by SRB assay; type: functional; procedure, shortened: as §3
K562 = experiment: Antiproliferative activity against human K562 cells by SRB assay; type: functional; procedure, shortened: as §3
HT-29 = experiment: Cytotoxicity against human HT-29 cells; type: cell-based; procedure, shortened: as §1
NCI-H322M [33] = experiment: Cytotoxicity against human NCI-H322M cells; type: cell-based
LOX IMVI [34] = experiment: Cytotoxicity against human LOXIMVI cells; type: cell-based
SF-295 = experiment: Antiproliferative activity against human SF295 cells by SRB assay; type: functional; procedure, shortened: as §3
NCI-H322M [35] = experiment: Antiproliferative activity against human NCI-H322M cells by SRB assay; type: functional; procedure, shortened: as §3
A498 [36] = experiment: Antiproliferative activity against human A498 cells by SRB assay; type: functional; procedure, shortened: as §3

`O=C(/C=C/c1ccc(CN(CCO)CCc2c[nH]c3ccccc23)cc1)NO` [DACINOSTAT] showed an LC50 (M14 [1]) of 93800 nM, an LC50 (Malme-3M [2]) of 82000 nM and an LC50 (HOP-92) of 68200 nM. It also gave a GI50 (SR [3]) of 2990 nM, a GI50 (UO-31) of 1120 nM and a GI50 (SF-268 [4]) of 1530 nM. For the same molecule, the GI50 (RXF 393) was < 10 nM, the GI50 (TK-10) was 495 nM and the GI50 (Malme-3M [5]) was 461 nM. For the same molecule, the LC50 (A549) was 94600 nM, the GI50 (BT-549 [6]) was 3920 nM and the GI50 (OVCAR-3) was 1110 nM. The GI50 (U-251) was 773 nM, the LC50 (COLO 205) was 50400 nM and the GI50 (NCI-H23 [7]) was 1500 nM. The LC50 (SW-620 [8]) was 81300 nM, the GI50 (SW-620 [9]) was 478 nM and the LC50 (NCI-H23 [10]) was > 100000 nM. The LC50 (SR [11]) was > 100000 nM, the LC50 (SF-539 [12]) was 57100 nM and the LC50 (CAKI-1) was 5790 nM. For the same molecule, the LC50 (A498 [13]) was 5880 nM, the LC50 (OVCAR-4) was > 100000 nM and the GI50 (OVCAR-5 [14]) was 260 nM. For the same molecule, the GI50 (M14 [15]) was 849 nM, the LC50 (OVCAR-5 [16]) was 38900 nM and the GI50 (T47D) was 444 nM. The GI50 (HCT-116) was 347 nM, the GI50 (DU-145 [17]) was 580 nM and the GI50 (NCI-H460 [18]) was 700 nM. For the same molecule, the LC50 (CCRF-CEM) was > 100000 nM, the GI50 (MDA-MB-231) was 1960 nM and the LC50 (SK-OV-3 [19]) was 28500 nM. For the same molecule, the LC50 (MDA-MB-435 [20]) was 28800 nM, the LC50 (SF-268 [21]) was 92100 nM and the GI50 (MDA-MB-435 [22]) was 537 nM. For the same molecule, the LC50 (BT-549 [23]) was 85600 nM, the GI50 (SK-OV-3 [24]) was 524 nM and the LC50 (NCI-H226) was 20000 nM. The GI50 (ACHN) was 1100 nM, the LC50 (HOP-62) was > 100000 nM and the GI50 (SF-539 [25]) was 965 nM. For the same molecule, the GI50 (EKVX [26]) was 1750 nM, the LC50 (NCI-H460 [27]) was > 100000 nM and the LC50 (PC-3) was 73500 nM. The GI50 (UACC-62) was 379 nM, the GI50 (LOX IMVI [28]) was 1080 nM and the GI50 (MCF7) was 730 nM. The LC50 (786-0 [29]) was 52400 nM, the GI50 (MDA-MB-468) was 452 nM and the GI50 (786-0 [30]) was 2380 nM. The LC50 (DU-145 [31]) was > 100000 nM, the GI50 (HCT-15) was 2070 nM and the LC50 (EKVX [32]) was > 100000 nM. The GI50 (SK-MEL-28) was 993 nM, the GI50 (SN12C) was 1620 nM and the GI50 (K562) was 550 nM. For the same molecule, the LC50 (HT-29) was > 100000 nM, the LC50 (NCI-H322M [33]) was > 100000 nM and the LC50 (LOX IMVI [34]) was 6040 nM. It also gave a GI50 (SF-295) of 743 nM, a GI50 (NCI-H322M [35]) of 2260 nM and a GI50 (A498 [36]) of 1110 nM.
